# Compound activity as filed in PubChem.
# Compounds with a hit are over-represented: about 3.9% of the library has one in this group of screens.
# SR-BI DiI-HDL act – enhances SR-BI lipid uptake from DiI-HDL. actives 0.096% (n = 320,000). activation, % at 12.5 µM. CHO ldlA[mSR-BI] cells, DiI-HDL uptake fluorescence, 3 h; 100 = double the neutral-control signal;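 active = mean replicate activation of at least 60% and every replicate at or above 60%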;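 note: 0% = median plate neutral-control signal and 100% = twice that signal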
#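 Assay system: CHO ldlA[mSR-BI] cells, LDL receptor-null, SR-BI overexpressing; medium: Ham's F12 with 0.5% BSA, HEPES 25 mM, pH 7.4; also added: DiI-HDL 10 µg/mL; timing: 3 h uptake period with compound, 37 °C; signal: DiI fluorescence, bottom read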
# AHR act – human AHR activation; actives 2.5% (n = 320,000); AHR-responsive luciferase reporter cells, luminescence; P35869; activation, % at 5 µM; in the data active = activation above about 47%;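 note: 0% = vehicle wells and 100% = reference agonist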
# SR-BI HDL uptake – inhibitors of mouse SR-BI mediated HDL lipid uptake. inhibition, % at 12.5 µM. ldlA[mSR-BI] CHO cells, DiI-HDL uptake fluorescence, 3 h. Q61009. AID 488896. actives 0.96% (n = 320,000);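 active = mean replicate inhibition of at least 70% and a set share of replicates each scoring 70 or more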;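 note: 0% = median of neutral control wells and 100% = median of positive control wells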
# Target sequence (Q61009 whole entry, looked up): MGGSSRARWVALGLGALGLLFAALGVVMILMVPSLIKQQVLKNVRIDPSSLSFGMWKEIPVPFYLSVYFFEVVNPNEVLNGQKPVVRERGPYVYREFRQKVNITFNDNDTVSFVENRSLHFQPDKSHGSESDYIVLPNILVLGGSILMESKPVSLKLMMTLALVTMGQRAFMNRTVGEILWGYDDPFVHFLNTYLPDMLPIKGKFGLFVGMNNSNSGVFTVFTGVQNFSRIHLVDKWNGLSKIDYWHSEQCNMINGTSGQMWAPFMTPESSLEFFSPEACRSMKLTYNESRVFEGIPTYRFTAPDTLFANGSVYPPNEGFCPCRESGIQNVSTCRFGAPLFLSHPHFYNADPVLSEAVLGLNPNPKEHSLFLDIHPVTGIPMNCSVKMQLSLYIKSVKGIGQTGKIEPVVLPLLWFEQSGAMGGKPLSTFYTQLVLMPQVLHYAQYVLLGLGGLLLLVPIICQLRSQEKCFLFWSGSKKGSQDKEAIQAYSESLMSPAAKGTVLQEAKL
# ABCB6 inh 2 – inhibitors of human ABC transporter ABCB6; Q9NP58; actives 0.19% (n = 360,000); K562-ABCB6 porphyrin accumulation, flow cytometry, 1 h; stronger effect = lower value; fluorescence ratio to DMSO, % at 10 µM;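 active = fluorescence ratio to DMSO below 75%, the collection mean minus 3 SD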;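 note: signal is porphyrin accumulated inside mitochondria; 100% equals median channel fluorescence of DMSO control wells; lower ratio means ABCB6 inhibition with less porphyrin fluorescence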
# GAA850 FXN act – activators of GAA850 frataxin (FXN) promoter; AID 540364; activation, % at 6 µM; actives 0.56% (n = 360,000); HEK293 lucGAA850 FXN promoter luciferase reporter, 24 h; percent of 10 µM SAHA response;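 active = activation above the average of all compounds screened plus 3 SD, cutoff fixed separately per campaign, cut at about 7.5% in these data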;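 note: 0% = DMSO wells and 100% = 10 µM SAHA wells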
# HIF act – HIF pathway transcriptional activation. U2OS HRE-luciferase reporter, luminescence; normalized: DMSO 0%, desferrioxamine 100%. activation, % at 7.5 µM (by protocol). actives 0.32% (n = 300,000). AID 1910;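 active = mean activation of at least 10% of the iron chelator positive control signal, with at least half of replicates also reaching 10%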
# Active calls of the source: *; · = no result shown.
SMILES,SR-BI DiI-HDL act,AHR act,SR-BI HDL uptake,ABCB6 inh 2,GAA850 FXN act,HIF act
COc1ccc(C2=NN(C(=O)CSc3nc4ncc(Cl)cc4[nH]3)C(c3ccco3)C2)cc1 (centres undefined),-10.8,47.2*,10.8,98.0,-1.0,0.0
CCOc1ccccc1C(=O)Nc1nccs1,-6.3,21.6,6.3,99.0,0.2,0.1
COc1ccc(NC(=O)/C=C/c2cc(OC)c(OC)c(OC)c2)cn1,-0.1,-7.7,0.1,101.0,-1.2,-0.1
CN(C)S(=O)(=O)c1ccc(-c2csc(N/N=C/c3ccc(O)cc3)n2)cc1,-87.2,-7.1,87.2*,88.0,3.7,2.4
Cc1ccc(NC(=O)CSc2nc3c([nH]c4ccccc43)c(=O)n2C)cc1,-40.4,59.9*,40.4,100.0,0.6,-0.1
CC1=Nc2ccccc2/C1=C/c1sc(=N)n(-c2nccs2)c1O,-20.2,73.3*,20.2,135.0,0.5,0.0
COc1ccc2oc(=N)c(C(=O)Nc3ccccc3Cl)cc2c1,-71.8,3.0,71.8*,99.0,4.4,3.0
Cc1occc1C(=O)N/N=C/c1ccc(Br)s1,15.4,2.2,-15.4,101.0,4.1,2.6
CC(C)(C)Cc1c(-c2ccc(Cl)cc2)nc2ccc(Cl)cn12,·,·,·,102.0,0.9,·
O=C1ON=C(c2ccccc2)/C1=C/c1ccccc1,17.4,0.1,-17.4,97.0,0.5,1.6
COc1ccccc1/C=C/C(=O)Nc1ccc2c(c1)CCC2,-72.5,22.4,72.5*,93.0,5.6,3.5
CCOC(=O)c1ccc(N/C(=N\S(=O)(=O)c2ccc(F)cc2F)c2ccccc2)cc1,-17.1,0.9,17.1,95.0,0.8,0.9
CN(C)c1ccc(N=C/C=C2\N(C)c3ccccc3C2(C)C)cc1,1.3,150.1*,-1.3,229.0,-5.5,0.7
CC(=O)n1cc([C@@H]2C=C(C(=O)NCc3ccccc3)O[C@H](OCCCCO)C2)c2ccccc21,-15.8,73.0*,15.8,105.0,-2.5,-2.6
Cc1ccc(NC(=O)Cc2nc(COC(=O)c3c(F)cccc3Cl)cs2)cc1,2.9,1.4,-2.9,96.0,-0.3,·
Cc1ccc(Cl)cc1NC(=S)N/N=C/c1cccc2ccccc12,-33.8,54.8*,33.8,102.0,-2.3,0.1
CCOc1ccccc1NC(=O)CCC(=O)Nc1ccc2nc(N3CCN(C)CC3)cc(C)c2c1,-61.5,24.2,61.5,95.0,1.6,0.1
Cc1cc(C)c(C(=O)COC(=O)c2cc([N+](=O)[O-])ccc2N2CCOCC2)cc1C,-78.9,0.2,78.9*,96.0,2.4,0.3
COc1ccc(NC(=O)COc2ccc(/C=N/NC(=O)c3cccnc3)cc2OC)cc1,-19.7,19.8,19.7,87.0,0.1,1.1
Cc1cccc(NC(=O)c2cc(NC(=O)c3ccccc3)ccc2N2CCCCC2)c1,-63.0,0.4,63.0,92.0,-0.8,2.5
COc1ccc(OC)c2sc(NC(=O)C3CC3)nc12,-3.0,74.9*,3.0,86.0,-1.9,-0.4
O=C(c1cccc(Br)c1)N1CCN(C(=O)c2cccc(Br)c2)CC1,-27.6,-0.7,27.6,88.0,0.2,-1.5
O=C(/C=C/c1ccco1)Nc1cccc2cccnc12,-41.7,47.7*,41.7,112.0,6.1,1.2
Cc1nc(C)c(NC(=O)N2CCc3ccccc32)cc1NC(=O)N1CCc2ccccc21,-32.1,49.5*,32.1,106.0,0.9,·
Cc1cc(C)c(/C=N/NC(=O)c2nnn(-c3nonc3N)c2CN2CCC(C)CC2)c(C)c1,-29.0,-0.2,29.0,100.0,-2.8,-0.1
SMILES,SR-BI DiI-HDL act,AHR act,SR-BI HDL uptake,ABCB6 inh 2,GAA850 FXN act,HIF act
O=C(NCc1ccc(Cl)cc1)c1cc2ccccc2oc1=O,13.6,·,-13.6,128.0,1.5,-24.3
Fc1ccc(C2=Nn3c(nnc3-c3n[nH]c4c3CCC4)SC2)cc1,-2.2,53.7*,2.2,97.0,3.5,0.0
CCOC(=O)C1(C(N)=O)OC1(c1ccc(Cl)cc1)c1ccccc1Cl (centres undefined),5.2,·,-5.2,96.0,-2.0,·
CC(C)CSc1nnc2c3ccccc3n(C)c2n1,1.8,57.4*,-1.8,98.0,4.5,2.5
Cc1cnc(NC(=O)c2sc3ccccc3c2Cl)s1,-27.1,37.4,27.1,97.0,6.8,-1.3
O=C(Nc1ccccc1)Nc1ccccn1,15.8,13.7,-15.8,102.0,0.5,2.5
Cc1ccc(S(=O)(=O)N2CCN(C(=O)C3CC(=O)N(c4ccc5c(c4)OCCO5)C3)CC2)cc1 (centres undefined),2.6,0.0,-2.6,98.0,0.7,·
